Autophagy HCS: autophagy modulators in MEF cells, primary screen, imaging, high-content, MEF GFP-LC3. MEF GFP-LC3 puncta imaging; test concentration mostly 10 µM. calls only at 10 µM (by protocol). 190,000 tested, 0.98% active;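 active means percentage of spot-positive cells more than 3 SD above its plate mean, without a fluorescence outlier flag or 80% toxicity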;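 further: spot-positive cell cutoff set from DMSO-treated cells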
TNF death inh: inhibitors of TNF-alpha triggered necroptosis, primary screen, cell-based, Jurkat FADD-/-, single concentration | Jurkat FADD-/- TNF necroptosis rescue, ATP luminescence, 24 h; 0 = TNF only, 100 = no-TNF cells | activation (protection from cell death), % at 10 µM | 220,000 tested, 0.068% active | AID 463075, 2010;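 active means activation, meaning protection from cell death, of at least 50% relative to plate controls; inactive means activation below 50%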;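 further: necroptosis triggered by 40 ng/mL TNF-alpha added together with compound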
Dynein cargo inh: inhibitors of GR-EGFP nuclear translocation, primary screen, dynein cargo transport inhibitor project, imaging, high-content, 3617.4 mouse cells. AID 1381, 2008. 220,000 tested, 0.47% active. z-score, hits read low. test concentration mostly 20 µM; stimulated with dexamethasone, 1 µM; active compounds read low;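 active means plate z-score of nuclear minus cytoplasmic receptor signal below a set negative limit, without overly bright fluorescence or cell loss, cut at about -3.5 in these data, passing the limit was not always enough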;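 further: z-score of nuclear minus cytoplasmic ring GR-EGFP intensity difference per well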
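Also added: dexamethasone, 1.0 µM final. Medium: tet-free, stripped-serum medium. Detection: fixed, Hoechst-stained cells imaged at 10x for EGFP. Read-out: nuclear-to-cytoplasmic GR-EGFP distribution per well. Times: induction 48 h, compound 1 h, agonist 30 min.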
Mdm2 ligase inh: MDM2-luciferase reporter signal enhancers, primary screen, MDM2 E3 ligase inhibitor project, cell-based, luminescence, 1536-well; 210,000 tested, 0.11% active; AID 1230, 2008; signal enhancement, % at 5 µM; cell-based MDM2 ubiquitination luciferase reporter, 2 h; 0 = plate control, 100 = twice control, blank-subtracted;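 active means signal enhancement of 30% or more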;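 further: luminescence tracks abundance of the self-degrading MDM2-luciferase fusion protein; higher signal means inhibition of MDM2 E3 ligase activity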
Target sequence (Q00987 whole entry, looked up, the tested form may be a part): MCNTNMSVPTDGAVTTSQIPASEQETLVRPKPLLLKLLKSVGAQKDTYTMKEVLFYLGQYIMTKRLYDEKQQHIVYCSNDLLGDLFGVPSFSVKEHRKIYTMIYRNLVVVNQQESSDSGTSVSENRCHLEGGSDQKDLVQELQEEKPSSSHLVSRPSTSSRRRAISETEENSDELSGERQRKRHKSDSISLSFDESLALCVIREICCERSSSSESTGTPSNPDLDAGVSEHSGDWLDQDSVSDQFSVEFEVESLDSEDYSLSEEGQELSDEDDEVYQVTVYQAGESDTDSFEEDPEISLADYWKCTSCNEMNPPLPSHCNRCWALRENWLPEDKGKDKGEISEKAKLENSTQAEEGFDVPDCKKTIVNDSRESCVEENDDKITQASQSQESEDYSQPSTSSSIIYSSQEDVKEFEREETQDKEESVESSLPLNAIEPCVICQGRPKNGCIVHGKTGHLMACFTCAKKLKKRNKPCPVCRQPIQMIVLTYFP
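Assay system: mammalian cells stably expressing self-ubiquitinating, self-degrading MDM2 E3–luciferase fusion. Quantity: 2000 cells in each well. Medium: DMEM culture medium. Compound dosing: single-point 5 µM. Timing: cell settling 4 h, compound treatment 2 h, both 37 °C. Technique: luciferase luminescence. Read-out basis: percent signal gain over controls, blank-subtracted. Benchmarks: plate controls and plate blanks.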
L929 necroptosis: inhibitors of zVAD-triggered necroptosis, primary screen, L929 cells; L929 zVAD necroptosis rescue, ATP luminescence, 24 h; with zVAD 60 µM; viability rescue, % at 10 µM; AID 1377, 2008; 220,000 tested, 0.38% active;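 active means activation, scaled between plate controls, above about 75%, limit read from the data; inactive means activation under that limit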;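 further: 0% = zVAD with DMSO and 100% = DMSO alone without zVAD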
An asterisk follows results filed as active; ! = not active in a repeat. Most compounds without a hit are left out; they make up all but 1.8% or so of the library.

N#CC1C(C#N)N2CCCN2C1c1ccc(Br)cc1 (stereo unspecified) was read as TNF death inh 2, Dynein cargo inh 0.95, Mdm2 ligase inh -13 and L929 necroptosis 0.
Screening CC(=O)Nc1ccc(/C(C)=N/Nc2nc(Nc3ccccc3)nc(N3CCOCC3)n2)cc1 returned Autophagy HCS active, TNF death inh 8, Dynein cargo inh -0.93, Mdm2 ligase inh -20 and L929 necroptosis -3.
COc1ccc(OCC(O)CNC(=O)/C=C/c2cccc([N+](=O)[O-])c2)cc1 (stereo unspecified) was read as Autophagy HCS inactive, TNF death inh 0, Dynein cargo inh -0.69, Mdm2 ligase inh -13 and L929 necroptosis 3.
`Cc1ccc(N=C2CSC(=O)N2)cc1` gave Autophagy HCS inactive, TNF death inh 25, Dynein cargo inh -0.61, Mdm2 ligase inh 3 and L929 necroptosis 3.
CCc1ccc(OCC(=O)NC(=S)Nc2ccc(F)cc2)c(Br)c1 was read as Autophagy HCS inactive, TNF death inh -2, Dynein cargo inh -0.3, Mdm2 ligase inh -11 and L929 necroptosis 0.
`O=C1C2C3c4ccccc4C(c4ccccc43)C2C(=O)N1c1ccncc1` (stereo unspecified) gave Autophagy HCS active, TNF death inh 0, Dynein cargo inh 3.8, Mdm2 ligase inh -15 and L929 necroptosis -3.
CCc1ccc(OCC(=O)N(C)C)c(Br)c1 was read as Autophagy HCS active, TNF death inh -2, Dynein cargo inh -0.64, Mdm2 ligase inh -15 and L929 necroptosis 0.
For CCOC(=O)c1c(C)oc2cc(Cl)c(O)c(CN(C)C)c12 the results were TNF death inh -1, Dynein cargo inh 0.1, Mdm2 ligase inh -5 and L929 necroptosis 0.
For O=C(O)/C=C/C(=O)Nc1ccc2c(c1)NC(=O)CO2 the results were Autophagy HCS inactive, TNF death inh 1, Dynein cargo inh -0.25, Mdm2 ligase inh -10 and L929 necroptosis 0.
Screening COc1cccc(-c2nc(NCC3CCCO3)c3ccccc3n2)c1O (stereo unspecified) returned Autophagy HCS active, TNF death inh -9, Dynein cargo inh 0.32, Mdm2 ligase inh -37 and L929 necroptosis 2.
`CN(C)CCOc1nc(-c2ccccc2)nc2c1oc1ccccc12` gave Autophagy HCS active, TNF death inh -19, Dynein cargo inh 0.7, Mdm2 ligase inh 13 and L929 necroptosis 4.
Cc1ccc(-c2cc3ccccc3nc2N2CCOCC2)cc1 was read as Autophagy HCS active, TNF death inh -2, Dynein cargo inh 0.72, Mdm2 ligase inh 9 and L929 necroptosis 2.
Screening O=C(c1ccc(Br)cc1)c1cc([N+](=O)[O-])ccc1N1CCOCC1 returned Autophagy HCS active, TNF death inh -4, Dynein cargo inh -1.1, Mdm2 ligase inh -1 and L929 necroptosis -2.
C=CCN(CC=C)S(=O)(=O)c1ccc(C(=O)Nc2nnc(COC)o2)cc1 was read as Autophagy HCS active, TNF death inh 1, Dynein cargo inh 1.1, Mdm2 ligase inh 13 and L929 necroptosis 1.
Screening O=C(Cn1cnc2cc([N+](=O)[O-])ccc2c1=O)Nc1ccc(Br)cc1 returned TNF death inh 2, Dynein cargo inh 0.14, Mdm2 ligase inh -13 and L929 necroptosis 6.
O=C(NCCCN1CCN(c2ccccc2F)CC1)C1CCCN(S(=O)(=O)c2cnc[nH]2)C1 (stereo unspecified) was read as Autophagy HCS active, TNF death inh 1, Dynein cargo inh 0.41, Mdm2 ligase inh -43 and L929 necroptosis 0.
For Cc1ccc(C(C(=O)NCc2ccco2)N(C(=O)CNC(=O)c2cccs2)c2c(C)cccc2C)cc1 (stereo unspecified) the results were Autophagy HCS inactive, TNF death inh 1, Dynein cargo inh 0.12, Mdm2 ligase inh -9 and L929 necroptosis 0.
`CCOc1cc(/C=C2/NC(=O)NC2=O)cc(Br)c1OCc1ccc(C(=O)O)cc1` gave Autophagy HCS active, TNF death inh 0, Dynein cargo inh -0.72, Mdm2 ligase inh -6 and L929 necroptosis 0.
CCn1ccnc1CN1CCN(CCC(C)C)C(CCO)C1 (stereo unspecified) was read as Autophagy HCS inactive, TNF death inh 0, Dynein cargo inh -0.52, Mdm2 ligase inh 9 and L929 necroptosis 0.
CC1CCC(C(C)C)C(OC(=O)Cn2c(-c3ccc(Br)cc3)[n+](C)c3ccccc32)C1 (stereo unspecified) was read as Autophagy HCS active!, TNF death inh -10, Dynein cargo inh 0.65, Mdm2 ligase inh -5 and L929 necroptosis 10.
Screening Cc1cc(/C=N/n2c(COc3ccccc3)nc3ccccc3c2=O)c(O)c([N+](=O)[O-])c1 returned Autophagy HCS inactive, TNF death inh -2, Dynein cargo inh 0.28, Mdm2 ligase inh -13 and L929 necroptosis 2.
`COc1cc(C(=O)NCCN2CCCC2)cc(OC)c1OC` gave Autophagy HCS active, TNF death inh 1, Dynein cargo inh -0.063, Mdm2 ligase inh -3 and L929 necroptosis -1.
For O=C1c2ccsc2SCCN1Cc1ccc(Cl)cc1 the results were Autophagy HCS inactive, TNF death inh 41, Dynein cargo inh 0.1, Mdm2 ligase inh -13 and L929 necroptosis 0.
CC(C)(C)C(=O)/C(=C\c1ccc([N+](=O)[O-])cc1)n1cncn1 was read as Autophagy HCS active, TNF death inh -14, Dynein cargo inh -5.1*, Mdm2 ligase inh -21 and L929 necroptosis 26.
For Clc1ccc(/C=N/NC2=Nc3cccc4cccc2c34)cc1 the results were Autophagy HCS active, TNF death inh 2, Dynein cargo inh -1.1, Mdm2 ligase inh -3 and L929 necroptosis 1.
N#C/C(=C\Nc1ccccc1O)c1nc2ccccc2o1 was read as Autophagy HCS inactive, TNF death inh 2, Dynein cargo inh -1.4, Mdm2 ligase inh -3 and L929 necroptosis 1.
For Fc1ccc(-c2nnc(SCc3cccnc3)o2)cc1 the results were Autophagy HCS inactive, TNF death inh 10, Dynein cargo inh 0.042, Mdm2 ligase inh -11 and L929 necroptosis 1.
CCOc1ccc(C(=O)Nc2cc(C)c3c(=O)oc4ccccc4c3n2)cc1 was read as Autophagy HCS active, TNF death inh 1, Dynein cargo inh -0.93, Mdm2 ligase inh -1 and L929 necroptosis 1.
